Test system: Radical scavenging activity
Experiment: Antioxidant activity assessed as DPPH free radical scavenging activity after 20 mins
Type: functional
How it was run: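 Test compound at 5–200 μM mixed with an equal volume of 200 μM DPPH in ethanol, incubated 20 min at room temperature; absorbance read at 517 nm (also at 30, 45 and 60 min). IC50 = concentration giving 50% inhibition of 200 μM DPPH, from linear regression over at least five concentrations in triplicate; mean ± SD of at least three experiments.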

Row | Structure (SMILES) | IC50
1 | O=c1cc(O)c2ccc3c(c2o1)C=CC1(CCCCC1)O3 | 201 µM
2 | O=c1cc(O)c2ccc3c(c2o1)C=CC1(CCCCCC1)O3 | 202 µM
3 | O=c1ccc2ccc(O)cc2o1 [UMBELLIFERONE] | > 400 µM
4 | O=c1cc(O)c2ccc3c(c2o1)C=CC1(CCCC1)O3 | 182 µM
5 | O=c1cc(O)c2ccccc2o1 [4-HYDROXYCOUMARINS] | 124 µM

Continued, values first:

Row | IC50 | Structure (SMILES)
6 | 161 µM | O=c1cc(O)c2ccc3c(c2o1)[C@@H](O)[C@@H](O)C1(CCCCC1)O3
7 | 97.8 µM | O=c1cc(O)c2ccc3c(c2o1)[C@@H](O)[C@@H](O)C1(CCCC1)O3
8 | 166 µM | O=c1cc(O)c2ccc3c(c2o1)[C@@H](O)[C@@H](O)C1(O3)C2CC3CC(C2)CC1C3 (some centres not stated)
9 | 83.8 µM | Cc1cc(C(C)(C)C)c(O)c(C(C)(C)C)c1 [BUTYLATED HYDROXYTOLUENE]
10 | 158 µM | O=c1cc(O)c2ccc3c(c2o1)[C@@H](O)[C@@H](O)C1(CCCCCC1)O3
11 | 130 µM | O=c1cc(O)c2ccc3c(c2o1)C=CC1(O3)C2CC3CC(C2)CC1C3 (configuration not stated)

Test system: not listed separately
Experiment: Antioxidant activity assessed as inhibition of xanthine-xanthine oxidase generated superoxide anion radical production at 0.5 mM
Type: functional
How it was run: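 Superoxide generated enzymically by xanthine oxidase (0.07 U ml⁻¹, added to start the reaction) with 200 μM xanthine and 600 μM NBT in 0.1 phosphate buffer, pH 7.4. Read-out was the NBT reduction product.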

Row | Structure (SMILES) | inhibition
12 | O=c1cc(O)c2ccc3c(c2o1)[C@@H](O)[C@@H](O)C1(CCCCC1)O3 | 51.7%
13 | O=c1cc(O)c2ccc3c(c2o1)[C@@H](O)[C@@H](O)C1(CCCC1)O3 | 63.5%
14 | O=c1cc(O)c2ccc3c(c2o1)[C@@H](O)[C@@H](O)C1(O3)C2CC3CC(C2)CC1C3 (some centres not stated) | 48.3%
15 | O=c1cc(O)c2ccc3c(c2o1)C=CC1(CCCCC1)O3 | < 10%
16 | O=c1cc(O)c2ccc3c(c2o1)C=CC1(CCCCCC1)O3 | < 10%
17 | O=c1ccc2ccc(O)cc2o1 [UMBELLIFERONE] | 32.6%
18 | O=c1cc(O)c2ccc3c(c2o1)C=CC1(CCCC1)O3 | < 10%
19 | O=c1cc(O)c2ccc3c(c2o1)[C@@H](O)[C@@H](O)C1(CCCCCC1)O3 | 35.8%
20 | O=c1cc(O)c2ccccc2o1 [4-HYDROXYCOUMARINS] | 19.4%
21 | O=c1cc(O)c2ccc3c(c2o1)C=CC1(O3)C2CC3CC(C2)CC1C3 (configuration not stated) | 37.3%
22 | Oc1ncnc2[nH]ncc12 | 42.3%

Reference: ChEMBL document CHEMBL1143430, “Synthesis and free radical scavenging activity of some new spiropyranocoumarins” (Bioorg Med Chem Lett, 2008)
